Most compounds without a hit are left out; they make up all but 1.4% or so of the library.
TPT1 inhibitor: blocks Candida albicans tRNA 2'-phosphotransferase; recombinant caTPT1, FP RNA substrate dephosphorylation; inhibition, % at 5 µM; hit rate 0.81% among 300,000;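 active means inhibition above the mean of all tested compounds plus 3 SD, set per screening campaign, cut at about 24% in these data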;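 further: plate controls were DMSO alone for no effect and ferristatin control at 100 nM for full effect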
CSN deneddyl inh: inhibitors of human CSN-mediated cullin deneddylation; Purified CSN, SCF-Nedd8-OG deneddylation, fluorescence polarization; inhibition, % at 12.5 µM; hit rate 0.38% among 360,000; AID 651999;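 active means pattern-corrected inhibition above about 35%, with an unprinted fluorescence ratio check between 0.5 and 1.5, limit read from the data, passing the limit was not always enough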;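 further: 0% = enzyme with substrate and 100% = substrate without enzyme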
Target sequence (Q92905 whole entry, looked up, one chain of several): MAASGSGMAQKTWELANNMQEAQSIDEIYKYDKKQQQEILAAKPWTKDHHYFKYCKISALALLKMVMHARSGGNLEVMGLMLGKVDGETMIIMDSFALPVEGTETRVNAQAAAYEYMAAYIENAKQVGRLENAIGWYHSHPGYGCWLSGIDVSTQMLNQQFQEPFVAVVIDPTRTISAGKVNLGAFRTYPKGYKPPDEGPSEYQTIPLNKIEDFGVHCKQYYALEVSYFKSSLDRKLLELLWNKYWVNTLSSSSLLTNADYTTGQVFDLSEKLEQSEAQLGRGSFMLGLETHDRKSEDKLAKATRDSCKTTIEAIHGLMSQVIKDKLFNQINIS
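test system = HEK293T-derived human Csn5 enzyme | amount = 0.24 nM Csn5 enzyme, final concentration | medium = Tris/NaCl/DTT buffer, pH 7.5 | schedule = 90 min reaction at room temperature | signal = FP | evaluation = inhibition of Csn5 cleavage, % | compound dosing = single dose of 12.5 µM compound with 0.25% DMSO | probe or stimulus = 10 nM SCFSkp2-Nedd8OG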
HNF4A DNA FP: change in binding of human HNF4 alpha to DNA; hit rate 0.3% among 360,000; HNF4a-FITC DNA binding, fluorescence polarization, 1 h; AID 1224865; activity change, % at 10 µM; in the data active means activity change above about 30%, passing the limit was not always enough
IDE cell activ: IDE (human) activation, cell-based; AID 493087; hit rate 0.073% among 340,000; HEK cells, FAbeta-B cleavage, fluorescence polarization; 0% vehicle, 100% cell-free pure enzyme wells; P14735; activation, % at 5.96 µM;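 active means activation above the mean of all tested compounds plus 3 SD, set per screening campaign, cut at about 17% in these data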
IDE cell inh: cellular human IDE inhibition | inhibition, % at 5.59 µM | P14735 | HEK cells, FAbetaB cleavage, fluorescence polarization | hit rate 0.41% among 320,000;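 active means percent inhibition above the average of all tested compounds plus 3 SD, set per screening campaign, cut at about 16% in these data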;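 further: IDE supplied by intact live HEK cells; FP after avidin binding of uncleaved biotin substrate so inhibition keeps polarization high; 0% = DMSO wells and 100% = 60 µM reference IDE inhibitor Ii1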
TPT1 inh confirm: confirmation of Candida albicans TPT1 inhibitors | hit rate 74% among 2,400 | inhibition, % at 5 µM | recombinant caTPT1, fluorescence polarization, RNase T1 coupled | shares compounds with TPT1 inhibitor;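 active means inhibition above the primary screen limit, the mean inhibition of all tested compounds plus 3 SD, cut at about 25% in these data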
RNase T1 counter: counter-screen for TPT1 inhibitors: inhibitors of Aspergillus oryzae RNase T1; hit rate 83% among 2,400; inhibition, % at 5 µM; RNase T1 cleavage, fluorescence polarization, 1536-well; shares compounds with TPT1 inhibitor; AID 2153;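 active means inhibition above the solvent-only control well mean plus 3 SD, limit set per screening run, cut at about 23% in these data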;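 further: plate controls were DMSO wells with enzyme for no effect and wells without RNase T1 for full effect; inhibitors block cleavage so intact labeled substrate keeps polarization high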
Target sequence (P00651 whole entry, looked up): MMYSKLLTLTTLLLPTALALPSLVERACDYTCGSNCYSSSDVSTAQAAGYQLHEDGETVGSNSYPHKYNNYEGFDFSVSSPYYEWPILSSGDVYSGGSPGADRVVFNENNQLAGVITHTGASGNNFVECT
IDE cell inh cf: cellular human IDE inhibition, confirmation. hit rate 51% among 1,200. shares compounds with IDE cell inh. inhibition, % at 5.59 µM. HEK cells, FAbetaB cleavage, fluorescence polarization. AID 435028;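 active means mean inhibition across triplicate wells above the cutoff set by the earlier primary insulin-degrading enzyme screen, cut at about 16% in these data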;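 further: 0% = DMSO wells and 100% = 60 µM reference IDE inhibitor Ii1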
HEK cytotox: HEK cell cytotoxicity, counter-screen for IDE inhibitors. shares compounds with IDE cell inh. HEK293 cytotoxicity, ATP luminescence. inhibition, % at 5.59 µM. hit rate 28% among 1,200. AID 449730; in the data active means inhibition above about 22%;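 further: 0% = vehicle wells and 100% = reference cytotoxic drug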
* marks the source's active call; other numbers are inactive results.

COc1ccc(-n2c(C)cc(/C=C3\SC(=S)N(Cc4ccco4)C3=O)c2C)cc1 was read as TPT1 inhibitor 122*, CSN deneddyl inh 30, HNF4A DNA FP 54*, IDE cell activ -8, IDE cell inh 17*, TPT1 inh confirm 122*, RNase T1 counter 123*, IDE cell inh cf 18* and HEK cytotox 11.
Screening CCCN1CCc2c(sc(NC(=O)c3ccc(S(=O)(=O)N(C)c4ccccc4)cc3)c2C(N)=O)C1 returned TPT1 inhibitor 107*, CSN deneddyl inh 9, HNF4A DNA FP 34*, IDE cell activ -8, IDE cell inh 16*, TPT1 inh confirm 113*, RNase T1 counter 115*, IDE cell inh cf 11 and HEK cytotox 26*.
For COc1ccc2sc3cccc(NCCN(C)C)c3c(=O)c2c1 the results were CSN deneddyl inh 4 and HNF4A DNA FP 19.
`N#C/C(=C\c1ccc(O)c(O)c1)C(=O)Nc1ccccc1` gave TPT1 inhibitor 33*, CSN deneddyl inh 5, HNF4A DNA FP 4, IDE cell activ -43, IDE cell inh 26*, TPT1 inh confirm 40*, RNase T1 counter 48*, IDE cell inh cf 50* and HEK cytotox 10.
For CC(C)(C)OC(=O)N(CC1CCNCC1)C(=O)c1[nH]c(C(F)(F)F)nc1-c1ccccc1 the results were CSN deneddyl inh 1 and HNF4A DNA FP 4.
For COCCCn1c(=O)/c(=C/c2ccccc2OC(F)F)s/c1=C(\C#N)C(=O)NCCOC the results were CSN deneddyl inh 33, HNF4A DNA FP 13 and IDE cell activ 8.
Screening CCN1/C(=C/c2cc[n+](CCCS(=O)(=O)[O-])c3ccccc23)Sc2ccccc21 returned TPT1 inhibitor 48*, CSN deneddyl inh 14, HNF4A DNA FP 28, IDE cell activ -8, IDE cell inh 26*, TPT1 inh confirm 37*, RNase T1 counter 52*, IDE cell inh cf 28* and HEK cytotox 10.
CCN(CC)c1ccc(C=C(c2nnnn2-c2ccccc2)c2nnnn2-c2ccccc2)cc1 was read as TPT1 inhibitor 69*, CSN deneddyl inh 22, HNF4A DNA FP 30, IDE cell activ -23, IDE cell inh 32*, TPT1 inh confirm 94*, RNase T1 counter 104*, IDE cell inh cf 30* and HEK cytotox 17.
Screening O=C(Nc1ccc2c(c1)OCCO2)C1c2ccccc2OCC(=O)N1CCCN1CCOCC1 (stereo not drawn) returned CSN deneddyl inh 4 and HNF4A DNA FP 1.
`Cc1ccc(S(=O)(=O)N2[C@H](CC(=O)c3cccs3)OC[C@@H]2C)cc1` gave CSN deneddyl inh 8 and HNF4A DNA FP -2.
Screening CC(C)N1C(=O)c2ccccc2NC(=O)C1C(=O)NC1CC1 (stereo not drawn) returned CSN deneddyl inh -3 and HNF4A DNA FP 7.
For Cc1cccc(C)c1-n1nnnc1C(c1cc2ccccc2o1)N1CCN(C/C=C/c2ccccc2)CC1 (stereo not drawn) the results were CSN deneddyl inh 4 and HNF4A DNA FP 5.
For COc1ccc(-[n+]2c(C)cc(/C=C3\Sc4ccccc4N3C)cc2C)cc1 the results were TPT1 inhibitor 91*, CSN deneddyl inh 21, HNF4A DNA FP 50*, IDE cell activ -65, IDE cell inh 72*, TPT1 inh confirm 123*, RNase T1 counter 128*, IDE cell inh cf 105* and HEK cytotox 111*.

Compound activity (PubChem BioAssay)
